Data taken from ChEMBL document CHEMBL2413018, “Nonclassical antifolates, part 4. 5-(2-aminothiazol-4-yl)-4-phenyl-4H-1,2,4-triazole-3-thiols as a new class of DHFR inhibitors: synthesis, biological evaluation and molecular modeling study” (Eur J Med Chem, 2013).
pIC50: −log10 of the molar value. Values after ≈ are worked out from the molar mass of the structure shown.

Assays:
Pseudomonas aeruginosa [1] = assay: Antibacterial activity against Pseudomonas aeruginosa at 200 ug/disc after 24 hrs by agar disc-diffusion method; type: functional; conditions: for zone of inhibition at 200 µg/disc: read-out: DIZ
Method in brief: (§1)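 Disc diffusion on Müller-Hinton agar. 8 mm filter-paper discs carried test solution in DMSO at 200 µg/disc and were placed on agar pre-inoculated with each bacterium. Incubated at 37 °C; inhibition zone diameter measured after 24 h. DMSO solvent control.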

Candida albicans = assay: Antifungal activity against Candida albicans at 200 ug/disc after 48 hrs by agar disc-diffusion method; type: functional; conditions: read-out: DIZ
Method in brief: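 Disc diffusion for Candida albicans on Müller-Hinton agar. 8 mm discs loaded at 200 µg/disc from DMSO, with clotrimazole 200 µg/disc as reference. Plates held at 25 °C for 48 h, then growth-inhibition zone diameter measured in mm.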

Escherichia coli [2] = assay: Antibacterial activity against Escherichia coli at 200 ug/disc after 24 hrs by agar disc-diffusion method; type: functional; conditions: for zone of inhibition at 200 µg/disc: read-out: DIZ; method in brief: as §1
Bacillus subtilis [3] = assay: Antibacterial activity against Bacillus subtilis at 200 ug/disc after 24 hrs by agar disc-diffusion method; type: functional; conditions: for zone of inhibition at 200 µg/disc: read-out: DIZ; method in brief: as §1
Staphylococcus aureus [4] = assay: Antibacterial activity against Staphylococcus aureus at 200 ug/disc after 24 hrs by agar disc-diffusion method; type: functional; conditions: for zone of inhibition at 200 µg/disc: read-out: DIZ; method in brief: as §1
Schistosoma mansoni = assay: Antischistosomal activity against Schistosoma mansoni assessed as mortality at 50 ug/ml after 24 hrs by microscopic analysis; type: functional
Method in brief: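 Adult worms, 3 male plus 3 female per well, triplicate wells. Compounds in DMSO, 0.5% DMSO as negative control, praziquantel 0.1 µg/ml as positive control. Incubated 37 °C for 24 h, then scored under a dissecting microscope. Worms motionless for at least 1 min, coiled and darkened, counted dead. Activity given as % dead worms per well.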

Pseudomonas aeruginosa [5] = assay: Antibacterial activity against Pseudomonas aeruginosa after 24 hrs by microdilution susceptibility method; type: functional
Bacillus subtilis [6] = assay: Antibacterial activity against Bacillus subtilis after 24 hrs by microdilution susceptibility method; type: functional
Method in brief: (§2)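 Microdilution in Müller-Hinton broth. Compounds dissolved in DMSO at 64 µg/mL, then twofold dilutions from 64 down to 0.125 µg/ml. Inoculum 10^6 CFU/ml. Plates held 24 h at 37 °C. MIC taken as the lowest concentration giving no visible growth by eye.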

Staphylococcus aureus [7] = assay: Antibacterial activity against Staphylococcus aureus after 24 hrs by microdilution susceptibility method; type: functional; method in brief: as §2
Dihydrofolate reductase = target: T1, Dihydrofolate reductase (Bos taurus, UniProt P00376); assay: Inhibition of bovine liver DHFR measured every 1 min for 10 mins
T1 sequence (P00376 whole entry): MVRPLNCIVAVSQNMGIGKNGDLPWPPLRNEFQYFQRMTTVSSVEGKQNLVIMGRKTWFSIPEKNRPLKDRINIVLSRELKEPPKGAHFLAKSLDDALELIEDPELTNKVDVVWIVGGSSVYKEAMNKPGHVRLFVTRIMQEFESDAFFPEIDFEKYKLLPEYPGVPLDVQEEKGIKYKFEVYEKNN

Escherichia coli [8] = assay: Antibacterial activity against Escherichia coli after 24 hrs by microdilution susceptibility method
MCF7 = assay: Cytotoxicity against human MCF7 cells after 48 hrs by MTT assay; type: functional; conditions: MCF7, 48 h, read-out: LC50 (the source's name)
Method in brief: (§3)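 HCT116, HepG2 and MCF7 cells grown in RPMI 1640 with 1% antibiotic-antimycotic and 1% L-glutamine at 37 °C, 5% CO2, seeded at 10 x 10^3 cells/well for 24 h. Exposed in serum-free medium to 0.78–100 µM for 48 h, then MTT added for 4 h and dissolved overnight in 10% SDS.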

HepG2 = assay: Cytotoxicity against human HepG2 cells after 48 hrs by MTT assay; type: functional; conditions: HepG2, 48 h, read-out: LC50 (the source's name); method in brief: as §3
A549 = assay: Cytotoxicity against human A549 cells after 48 hrs by MTT assay; type: functional; conditions: A549, 48 h, read-out: LC50 (the source's name)
Method in brief: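 A549 cells grown in DMEM with 1% antibiotic-antimycotic and 1% L-glutamine at 37 °C, 5% CO2, seeded at 10 x 10^3 cells/well for 24 h. Exposed in serum-free medium to 0.78–100 µM for 48 h, then MTT added for 4 h and dissolved overnight in 10% SDS.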

HCT-116 = assay: Cytotoxicity against human HCT116 cells after 48 hrs by MTT assay; type: functional; conditions: HCT-116, 48 h, read-out: LC50 (the source's name); method in brief: as §3

| Compound | zone of inhibition at 200 µg/disc (Pseudomonas aeruginosa [1]) [mm] | zone of inhibition at 200 µg/disc (Candida albicans) [mm] | zone of inhibition at 200 µg/disc (Escherichia coli [2]) [mm] | zone of inhibition at 200 µg/disc (Bacillus subtilis [3]) [mm] | zone of inhibition at 200 µg/disc (Staphylococcus aureus [4]) [mm] | mortality at 50 µg/mL (Schistosoma mansoni) [%] | MIC (Bacillus subtilis [6]) [µg/mL] | pIC50 (Dihydrofolate reductase) | other results |
| --- | --- | --- | --- | --- | --- | --- | --- | --- | --- |
| CN(Cc1cnc2nc(N)nc(N)c2n1)c1ccc(C(=O)N[C@@H](CCC(=O)O)C(=O)O)cc1 [METHOTREXATE] | 8 | 8 | 8 | 8 | 8 | – | – | – | – |
| Clc1ccccc1C(c1ccccc1)(c1ccccc1)n1ccnc1 [CLOTRIMAZOLE] | – | 21 | – | – | – | – | – | – | – |
| Nc1nc(-c2nnc(S)n2-c2ccccc2)cs1 | 8 | 8 | 8 | 8 | 8 | 16.6 | – | – | – |
| O=C(O)c1cn(C2CC2)c2cc(N3CCNCC3)c(F)cc2c1=O [CIPROFLOXACIN] | 36 | – | 38 | 35 | 32 | – | 0.5 (≈ 1.51 µM) | – | MIC (Pseudomonas aeruginosa [5]): 1 µg/mL (≈ 3.02 µM); MIC (Staphylococcus aureus [7]): 0.5 µg/mL (≈ 1.51 µM) |
| Nc1nc(-c2nnc(S)n2-c2ccc(Cl)cc2)cs1 | 8 | 12 | 8 | 12 | 8 | 5 | – | 4.74 | – |
| Nc1nc(-c2nnc(S)n2-c2ccc(Oc3ccccc3)cc2)cs1 | 16 | 14 | 20 | 32 | 28 | 55.6 | 0.5 (≈ 1.36 µM) | – | MIC (Pseudomonas aeruginosa [5]): 1 µg/mL (≈ 2.72 µM); MIC (Escherichia coli [8]): 0.5 µg/mL (≈ 1.36 µM); MIC (Staphylococcus aureus [7]): 0.5 µg/mL (≈ 1.36 µM) |
| COc1ccccc1-n1c(S)nnc1-c1csc(N)n1 | 8 | 8 | 15 | 16 | 12 | – | 4 (≈ 13.1 µM) | 4.62 | MIC (Escherichia coli [8]): 8 µg/mL (≈ 26.2 µM) |
| CC(=O)N(C(C)=O)c1nc(-c2nnc(S)n2-c2ccc(C)cc2)cs1 | 8 | 8 | 8 | 8 | 8 | – | – | – | CC50 (MCF7): 23.8 µM; CC50 (HepG2): 18.9 µM; CC50 (A549): 25 µM |
| COc1ccc(-n2c(S)nnc2-c2csc(N(C(C)=O)C(C)=O)n2)c(OC)c1 | 8 | 8 | 8 | 8 | 8 | 0 | – | 5.10 | – |
| O=C(C1CCCCC1)N1CC(=O)N2CCc3ccccc3C2C1 (centres undefined) [PRAZIQUANTEL] | – | – | – | – | – | 100 | – | – | – |
| GENTAMICIN | – | – | – | – | – | – | 2 | – | MIC (Pseudomonas aeruginosa [5]): 1 µg/mL; MIC (Staphylococcus aureus [7]): 2 µg/mL; inhibition zone (IZ) (Pseudomonas aeruginosa [1]): 19 mm; inhibition zone (IZ) (Escherichia coli [2]): 20.8 mm; inhibition zone (IZ) (Bacillus subtilis [3]): 25 mm; inhibition zone (IZ) (Staphylococcus aureus [4]): 26.5 mm |
| Cc1ccc(-n2c(S)nnc2-c2csc(N)n2)cc1 | 8 | 8 | 8 | 8 | 8 | 10.5 | – | 4.62 | – |
| CC(=O)N(C(C)=O)c1nc(-c2nnc(S)n2-c2ccc(Oc3ccccc3)cc2)cs1 | 8 | 8 | 8 | 20 | 18 | 100 | 2 (≈ 4.43 µM) | 4.82 | MIC (Staphylococcus aureus [7]): 4 µg/mL (≈ 8.86 µM) |
| CC(=O)N(C(C)=O)c1nc(-c2nnc(S)n2-c2ccc(Cl)cc2)cs1 | 8 | 8 | 8 | 21 | 16 | – | 4 (≈ 10.2 µM) | 5.00 | CC50 (HepG2): 29.1 µM; MIC (Staphylococcus aureus [7]): 4 µg/mL (≈ 10.2 µM) |
| COc1cccc2c1C(=O)c1c(O)c3c(c(O)c1C2=O)C[C@@](O)(C(=O)CO)C[C@@H]3O[C@H]1C[C@H](N)[C@H](O)[C@H](C)O1 [DOXORUBICIN] | – | – | – | – | – | – | – | – | CC50 (MCF7): 26.1 µM; CC50 (HepG2): 21.4 µM; CC50 (HCT-116): 37.7 µM; CC50 (A549): 28.3 µM |
| COc1ccccc1-n1c(S)nnc1-c1csc(N(C(C)=O)C(C)=O)n1 | 8 | 8 | 16 | 20 | 8 | – | 4 (≈ 10.3 µM) | – | MIC (Escherichia coli [8]): 0.8 µg/mL (≈ 2.05 µM) |
| COc1ccc(-n2c(S)nnc2-c2csc(N)n2)cc1 | 8 | 8 | 8 | 12 | 8 | – | – | 4.68 | – |
| CC(=O)N(C(C)=O)c1nc(-c2nnc(S)n2-c2ccccc2)cs1 | 8 | 8 | 8 | 8 | 8 | – | – | 4.46 | CC50 (A549): 33.2 µM |
| COc1ccc(-n2c(S)nnc2-c2csc(N(C(C)=O)C(C)=O)n2)cc1 | 8 | 8 | 8 | 14 | 12 | 6 | – | 5.30 | CC50 (A549): 35.4 µM |
